# From ChEMBL document CHEMBL2203281, “Microwave assisted synthesis and anti-influenza virus activity of 1-adamantyl substituted N-(1-thia-4-azaspiro[4.5]decan-4-yl)carboxamide derivatives” (Bioorg Med Chem, 2012)
# Tests used:
# [1] = Cytotoxicity against dog MDCK cells assessed as cell viability by MTS assay; format: cell-based, Canis lupus familiaris
# [2] = Cytotoxicity against dog MDCK cells assessed as cell morphology alterations by microscopic analysis; format: cell-based, Canis lupus familiaris
# In short: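 MDCK cells were exposed to serial compound dilutions and kept 72 h at 35 °C alongside the antiviral plates. MCC is the lowest concentration causing a microscopically detectable change in cell morphology.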
# Influenza B virus [3] = test: Antiviral activity against Influenza B virus (B/HK/5/72) infected in MDCK cells assessed as virus-induced cytopathic effect after 3 days by MTS assay; format: functional, cell-based; conditions: B/Hong Kong/05/1972, MDCK, 72 h
# In short: (§1)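 Multicycle CPE reduction assay in 96-well MDCK cells. Cells got serial compound dilutions together with influenza virus at multiplicity of infection 0.0004 PFU per cell, then 72 h at 35 °C. CPE was read by microscopic scoring and then by MTS cell viability.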
# Influenza B virus [4] = test: Antiviral activity against Influenza B virus (B/HK/5/72) infected in MDCK cells assessed as virus-induced cytopathic effect after 3 days by microscopic analysis; format: functional, cell-based; conditions: B/Hong Kong/05/1972, MDCK, 72 h; in short: as §1
# Influenza A virus [5] = test: Antiviral activity against Influenza A virus (A/X-31(H3N2)) infected in MDCK cells assessed as virus-induced cytopathic effect after 3 days by MTS assay; format: functional, organism-based; in short: as §1
# Influenza A virus [6] = test: Antiviral activity against Influenza A virus (A/X-31(H3N2)) infected in MDCK cells assessed as virus-induced cytopathic effect after 3 days by microscopic analysis; format: functional, organism-based; conditions: 72 h; in short: as §1
# Influenza A virus [7] = test: Antiviral activity against Influenza A virus (A/PR/8/34(H1N1)) infected in MDCK cells assessed as virus-induced cytopathic effect after 3 days by MTS assay; format: functional, organism-based, A/Puerto Rico/8/1934(H1N1); in short: as §1
# Influenza A virus [8] = test: Antiviral activity against Influenza A virus (A/PR/8/34(H1N1)) infected in MDCK cells assessed as virus-induced cytopathic effect after 3 days by microscopic analysis; format: functional, organism-based, A/Puerto Rico/8/1934(H1N1); in short: as §1
# Hemagglutinin = Hemagglutinin (Influenza A virus (strain A/X-31 H3N2), UniProt P03438); test: Inhibition of hemagglutininin in Influenza A virus (A/X-31(H3N2)) infected in chicken red blood cells assessed as inhibition of hemolysis preincubated for 1 hr prior to addition of red blood cells measured at pH 5.0 by spectrophotometric analysis; format: cell-based
# In short: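 Influenza A/X-31 (H3N2) stock was preincubated with serial compound dilutions for 1 h at 37 °C. Chicken RBC were added for 10 min at 37 °C, then pelleted and resuspended in buffer holding the same compound level. pH was lowered to 5.0 for 25 min at 37 °C, then neutralised. Intact RBC were spun out and supernatant OD540 read. IC50 came from dose-response.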
# [9] = Selectivity index, ratio of cytotoxic concentration for dog MDCK cells to EC50 for Influenza A virus (A/X-31(H3N2)); format: toxicity, cell-based; conditions: read-out: Ratio EC50
# [10] = Influenza A virus, A/Puerto Rico/8/1934(H1N1), MDCK, 72 h
# Hemagglutinin, sequence (P03438 whole entry): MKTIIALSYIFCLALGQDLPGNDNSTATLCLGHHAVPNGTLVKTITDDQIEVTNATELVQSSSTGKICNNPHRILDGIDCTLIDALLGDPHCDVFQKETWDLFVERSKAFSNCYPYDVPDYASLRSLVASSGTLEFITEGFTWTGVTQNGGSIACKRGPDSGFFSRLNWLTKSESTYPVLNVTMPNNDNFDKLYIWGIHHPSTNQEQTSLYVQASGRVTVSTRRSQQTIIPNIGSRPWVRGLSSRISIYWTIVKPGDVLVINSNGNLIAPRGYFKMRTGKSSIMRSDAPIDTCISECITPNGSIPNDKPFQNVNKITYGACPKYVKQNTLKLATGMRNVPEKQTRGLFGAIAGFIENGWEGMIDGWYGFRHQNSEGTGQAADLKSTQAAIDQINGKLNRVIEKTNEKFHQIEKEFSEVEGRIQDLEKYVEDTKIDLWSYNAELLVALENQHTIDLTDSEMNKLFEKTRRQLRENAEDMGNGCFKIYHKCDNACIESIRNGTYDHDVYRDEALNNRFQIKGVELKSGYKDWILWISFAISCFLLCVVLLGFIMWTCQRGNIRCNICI
Structure (SMILES),CC50 [1],MCC [2],EC50 (Influenza B virus [3]),EC50 (Influenza B virus [4]),"EC50 (Influenza A virus [5]; Influenza A virus, MDCK, 72 h)",EC50 (Influenza A virus [6]),EC50 (Influenza A virus [7]; [10]),EC50 (Influenza A virus [8]; [10]),EC50 (Influenza A virus [5]; mdck),EC50 (Influenza A virus [7]; mdck),EC50 (Influenza A virus [8]; mdck),IC50 (Hemagglutinin),selectivity ratio [9]
CCCC1CCC2(CC1)SC(C)C(=O)N2NC(=O)C12CC3CC(CC(C3)C1)C2 (stereo not drawn),> 100 µM,> 100 µM,> 100 µM,> 100 µM,23 µM,29 µM,> 100 µM,> 100 µM,–,–,–,–,–
Cc1nc2sccn2c1C(=O)NN1C(=O)C(C)SC12CCC(C)CC2 (stereo not drawn),> 100 µM,> 100 µM,> 100 µM,> 100 µM,9 µM,6.8 µM,> 100 µM,> 100 µM,–,–,–,–,–
CC(N)C12CC3CC(CC(C3)C1)C2 (stereo not drawn) [RIMANTADINE],218 µM,–,> 500 µM,> 500 µM,40 µM,45 µM,2.5 µM,2.7 µM,–,–,–,–,–
CC1CCC2(CC1)SCC(=O)N2NC(=O)C12CC3CC(CC(C3)C1)C2 (stereo not drawn),> 100 µM,> 100 µM,> 100 µM,> 100 µM,> 100 µM,> 100 µM,> 100 µM,> 100 µM,–,–,–,–,–
CC(=O)N[C@H]1[C@H]([C@H](O)[C@H](O)CO)OC(C(=O)O)=C[C@@H]1NC(=N)N [ZANAMIVIR],> 100 µM,> 100 µM,0.063 µM,0.072 µM,53 µM,12 µM,0.48 µM,0.44 µM,–,–,–,–,–
CC1SC2(CCC(c3ccccc3)CC2)N(NC(=O)C23CC4CC(CC(C4)C2)C3)C1=O (stereo not drawn),42 µM,20 µM,> 100 µM,> 100 µM,> 100 µM,> 100 µM,> 100 µM,> 100 µM,–,–,–,–,–
CCC1CCC2(CC1)SC(C)C(=O)N2NC(=O)C12CC3CC(CC(C3)C1)C2 (stereo not drawn),> 100 µM,> 100 µM,> 100 µM,> 100 µM,1.7 µM,51 µM,> 100 µM,> 100 µM,–,–,–,–,–
NC(=O)c1ncn([C@@H]2O[C@H](CO)[C@@H](O)[C@H]2O)n1 [RIBAVIRIN],> 100 µM,> 20 µM,0.14 µM,0.094 µM,–,–,–,–,8.5 µM,8.4 µM,8.9 µM,–,–
CC1CCC2(CC1)SC(C)C(=O)N2NC(=O)C12CC3CC(CC(C3)C1)C2 (stereo not drawn),> 100 µM,> 100 µM,> 100 µM,> 100 µM,1.4 µM,1.6 µM,> 100 µM,> 100 µM,–,–,–,3.7 µM,> 67
CC1SC2(CCCCC2)N(NC(=O)C23CC4CC(CC(C4)C2)C3)C1=O (stereo not drawn),> 100 µM,> 100 µM,> 100 µM,> 100 µM,> 100 µM,> 100 µM,> 100 µM,> 100 µM,–,–,–,–,–
CCC1CCC2(CC1)SCC(=O)N2NC(=O)C12CC3CC(CC(C3)C1)C2 (stereo not drawn),> 100 µM,> 100 µM,> 100 µM,> 100 µM,21 µM,> 100 µM,> 100 µM,> 100 µM,–,–,–,–,–
CCCC1CCC2(CC1)SCC(=O)N2NC(=O)C12CC3CC(CC(C3)C1)C2 (stereo not drawn),> 100 µM,> 100 µM,> 100 µM,> 100 µM,44 µM,> 100 µM,> 100 µM,> 100 µM,–,–,–,–,–
CC(C)(C)C1CCC2(CC1)SCC(=O)N2NC(=O)C12CC3CC(CC(C3)C1)C2 (stereo not drawn),> 100 µM,> 20 µM,> 100 µM,> 100 µM,34 µM,> 100 µM,53 µM,> 100 µM,–,–,–,–,–
O=C1CSC2(CCC(c3ccccc3)CC2)N1NC(=O)C12CC3CC(CC(C3)C1)C2 (stereo not drawn),> 100 µM,> 20 µM,> 100 µM,> 100 µM,> 100 µM,> 100 µM,> 100 µM,> 100 µM,–,–,–,–,–
CC1SC2(CCC(C(C)(C)C)CC2)N(NC(=O)C23CC4CC(CC(C4)C2)C3)C1=O (stereo not drawn),> 100 µM,> 100 µM,> 100 µM,> 100 µM,> 100 µM,> 100 µM,> 100 µM,> 100 µM,–,–,–,–,–
NC12CC3CC(CC(C3)C1)C2 [AMANTADINE],> 500 µM,> 500 µM,> 500 µM,> 500 µM,208 µM,224 µM,75 µM,58 µM,–,–,–,–,–
